Calls of active or inactive are those of the source. The rule behind the calls is not given here.
What was measured:
Mus musculus [1] = assay: Induction of glycemic control in db/db mouse assessed as reduction in blood glucose level administered subcutaneously measured upto 120 hrs; assay type: functional, organism-based; settings: dose 1-100 nmol/kg, route sc
Mus musculus [2] = assay: Induction of glycemic control in db/db mouse assessed as reduction in blood glucose level at 1 to 100 nmol/kg, sc measured upto 120 hrs; assay type: functional, organism-based
Summary of the method: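 db/db mice, three per dose group, got a single sc dose of 1, 3, 10, 30 or 100 nmol/kg, with a PBS control. Blood glucose was measured before dosing and at multiple time points after. EC50 was derived from the dose–response profiles by nonlinear regression. Mean ± SEM.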

Mus musculus [3] = assay: Induction of glycemic control in db/db mouse assessed as reduction in blood glucose level at 30 nmol/kg, sc measured after 48 hrs; assay type: functional, organism-based
Pancreatic islet = assay: Induction of insulin secretion in C57BL6/J mouse pancreatic islet at 10 to 100 nM incubated for 24 hrs in presence of 2.5 mM glucose by ELISA; assay type: functional, cell-based; settings: dose 10-100 nM
Mus musculus [4] = assay: Blood glucose lowering effect in db/db mouse assessed as blood glucose level at 30 nmol/kg, sc treated for 8 weeks administered on every 2 days (reference value: 17 to 30 mmol/L); assay type: functional
Mus musculus [5] = assay: Induction of glycemic control in db/db mouse assessed as reduction in proportion of iWAT weight to total body weight at 10 to 30 nmol/kg, sc treated for 8 weeks administered on every 2 days; assay type: functional, organism-based; settings: dose 10-30 nmol/kg
Summary of the method: (§1)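 db/db mice dosed sc with PBS or 10 or 30 nmol/kg every 2 days for 8 weeks; body weight, food and water intake recorded every 2 days; on day 59 heart, liver, iWAT and BAT excised and weighed; mean ± SEM, ANOVA with multiple comparisons.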

Mus musculus [6] = assay: Effect on heart weight in db/db mouse at 10 to 30 nmol/kg, sc treated for 8 weeks administered on every 2 days; assay type: functional, organism-based; settings: dose 10-30 nmol/kg; summary of the method: as §1
Mus musculus [7] = assay: Effect on liver weight in db/db mouse at 10 to 30 nmol/kg, sc treated for 8 weeks administered on every 2 days; assay type: functional, organism-based; settings: dose 10-30 nmol/kg; summary of the method: as §1
Mus musculus [8] = assay: Effect on brown adipose tissue weight in db/db mouse at 10 to 30 nmol/kg, sc treated for 8 weeks administered on every 2 days; assay type: functional, organism-based; settings: dose 10-30 nmol/kg; summary of the method: as §1
Mus musculus [9] = assay: Induction of glycemic control in db/db mouse assessed as reduction in polyphagia at 10 to 30 nmol/kg, sc treated for 8 weeks administered on every 2 days; assay type: functional, organism-based; settings: dose 10-30 nmol/kg; summary of the method: as §1
Mus musculus [10] = assay: Induction of glycemic control in db/db mouse assessed as reduction in polydipsia at 10 to 30 nmol/kg, sc treated for 8 weeks administered on every 2 days; assay type: functional, organism-based; settings: dose 10-30 nmol/kg; summary of the method: as §1
Mus musculus [11] = assay: Induction of glycemic control in db/db mouse assessed as reduction in […] in liver at 10 to 30 nmol/kg, sc treated for 8 weeks administered on every 2 days by H and E staining based analysis; assay type: functional, organism-based; settings: dose 10-30 nmol/kg
Mus musculus [12] = assay: Induction of glycemic control in db/db mouse assessed as reduction in macrovesicular steatosis in liver at 10 to 30 nmol/kg, sc treated for 8 weeks administered on every 2 days by H and E staining based analysis; assay type: functional, organism-based; settings: dose 10-30 nmol/kg
Summary of the method: (§2)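 After 8 weeks of sc dosing (10 or 30 nmol/kg every 2 days) of db/db mice, liver and iWAT fixed in 4% paraformaldehyde, paraffin-embedded, sectioned and H&E stained; adipocyte area and diameter distributions and liver steatosis, hypertrophy, ballooning scored.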

Mus musculus [13] = assay: Induction of glycemic control in db/db mouse assessed as reduction in microvesicular steatosis in liver at 10 to 30 nmol/kg, sc treated for 8 weeks administered on every 2 days by H and E staining based analysis; assay type: functional, organism-based; settings: dose 10-30 nmol/kg; summary of the method: as §2
Mus musculus [14] = assay: Induction of glycemic control in db/db mouse assessed as reduction in large lipid droplets in liver at 10 to 30 nmol/kg, sc treated for 8 weeks administered on every 2 days by H and E staining based analysis; assay type: functional, organism-based; settings: dose 10-30 nmol/kg; summary of the method: as §2
Mus musculus [15] = assay: Induction of glycemic control in db/db mouse assessed as reduction in hepatocyte ballooning at 10 to 30 nmol/kg, sc treated for 8 weeks administered on every 2 days by H and E staining based analysis; assay type: functional, organism-based; settings: dose 10-30 nmol/kg; summary of the method: as §2
Mus musculus [16] = assay: Induction of glycemic control in diet-induced obese C57BL/6 mouse assessed as reduction in blood glucose level at 30 nmol/kg, sc treated for 40 days administered on every 4 days relative to control; assay type: functional, organism-based; settings: time 40.0 day
Mus musculus [17] = assay: Induction of glycemic control in diet-induced obese C57BL/6 mouse assessed as reduction in fat mass at 3 to 100 nmol/kg, sc treated for 40 days administered on every 4 days; assay type: functional, organism-based; settings: dose 3-100 nmol/kg, time 40.0 day
Summary of the method: (§3)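 Male C57BL/6 mice fed 45% kcal fat diet from 6 to 18–20 weeks old, kept on diet, given sc PBS (100 μL) or 3–100 nmol/kg every 4 days for 40 days; glucose monitored; body weight, composition, blood chemistry and H&E histology of fixed liver and iWAT assessed post-treatment.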

Mus musculus [18] = assay: Induction of glycemic control in diet-induced obese C57BL/6 mouse assessed as increase in lean mass at 3 to 100 nmol/kg, sc treated for 40 days administered on every 4 days; assay type: functional, organism-based; settings: dose 3-100 nmol/kg, time 40.0 day; summary of the method: as §3
Mus musculus [19] = assay: Induction of glycemic control in diet-induced obese C57BL/6 mouse assessed as increase in proportion of small adipocytes at 3 to 100 nmol/kg, sc treated for 40 days administered on every 4 days by H and E staining based analysis; assay type: functional, organism-based; settings: dose 3-100 nmol/kg, time 40.0 day; summary of the method: as §3
Mus musculus [20] = assay: Induction of glycemic control in diet-induced obese C57BL/6 mouse assessed as decrease in proportion of large adipocytes at 3 to 100 nmol/kg, sc treated for 40 days administered on every 4 days by H and E staining based analysis; assay type: functional, organism-based; settings: dose 3-100 nmol/kg, time 40.0 day; summary of the method: as §3
Mus musculus [21] = assay: Induction of glycemic control in diet-induced obese C57BL/6 mouse assessed as decrease in total cholesterol level at 100 nmol/kg, sc treated for 40 days administered on every 4 days; assay type: functional, organism-based; settings: time 40.0 day; summary of the method: as §3
Mus musculus [22] = assay: Effect on ALT level in diet-induced obese C57BL/6 mouse at 3 to 100 nmol/kg, sc treated for 40 days administered on every 4 days; assay type: functional, organism-based; settings: dose 3-100 nmol/kg, time 40.0 day
Mus musculus [23] = assay: Inhibition of fatty liver in GAN-DIO-NASH C57BL/6JNarl mouse assessed as improvement in liver health at 30 nmol/kg, sc qd for 70 days; assay type: functional, organism-based; settings: time 70.0 day
Summary of the method: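 Male GAN-DIO-NASH mice on GAN diet dosed daily with PBS or 5–30 nmol/kg for 10 weeks; body weight, fat mass and ALT on days 0 and 70, liver H&E at 20×, liver triglycerides post-treatment; mean ± SEM, ANOVA or Student's t test.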

[24] = target: T1, Glucagon-like peptide 1 receptor (Homo sapiens, UniProt P43220); assay: Agonist activity at GLP-1 receptor (unknown origin) overexpressed in CHO-K1 cells assessed as cAMP production incubated for 30 mins by HitHunter cAMP assay; assay type: functional, cell-based
T1 sequence (P43220 whole entry): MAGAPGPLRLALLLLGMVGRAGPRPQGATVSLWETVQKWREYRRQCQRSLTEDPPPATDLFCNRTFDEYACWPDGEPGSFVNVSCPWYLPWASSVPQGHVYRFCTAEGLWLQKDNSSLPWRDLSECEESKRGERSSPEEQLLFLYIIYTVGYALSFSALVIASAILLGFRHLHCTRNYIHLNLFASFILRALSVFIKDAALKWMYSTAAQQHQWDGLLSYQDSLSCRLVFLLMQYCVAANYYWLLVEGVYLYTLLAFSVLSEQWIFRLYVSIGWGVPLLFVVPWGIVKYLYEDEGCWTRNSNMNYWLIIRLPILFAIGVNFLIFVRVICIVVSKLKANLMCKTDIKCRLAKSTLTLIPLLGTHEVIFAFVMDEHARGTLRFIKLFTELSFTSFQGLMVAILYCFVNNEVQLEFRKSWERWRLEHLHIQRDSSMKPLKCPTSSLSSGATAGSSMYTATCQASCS

[25] = target: T1, Glucagon-like peptide 1 receptor; assay: Agonist activity at GLP-1 receptor (unknown origin) overexpressed in CHO-K1 cells assessed as cAMP production incubated for 30 mins in presence of HSA by HitHunter cAMP assay; assay type: functional, cell-based
Albumin = Albumin (Homo sapiens, UniProt P02768); assay: Binding affinity to CM5-chip immobilized human serum albumin assessed as fold change in equilibrium association constant by SPR analysis relative to semaglutide
Albumin, sequence (P02768 whole entry): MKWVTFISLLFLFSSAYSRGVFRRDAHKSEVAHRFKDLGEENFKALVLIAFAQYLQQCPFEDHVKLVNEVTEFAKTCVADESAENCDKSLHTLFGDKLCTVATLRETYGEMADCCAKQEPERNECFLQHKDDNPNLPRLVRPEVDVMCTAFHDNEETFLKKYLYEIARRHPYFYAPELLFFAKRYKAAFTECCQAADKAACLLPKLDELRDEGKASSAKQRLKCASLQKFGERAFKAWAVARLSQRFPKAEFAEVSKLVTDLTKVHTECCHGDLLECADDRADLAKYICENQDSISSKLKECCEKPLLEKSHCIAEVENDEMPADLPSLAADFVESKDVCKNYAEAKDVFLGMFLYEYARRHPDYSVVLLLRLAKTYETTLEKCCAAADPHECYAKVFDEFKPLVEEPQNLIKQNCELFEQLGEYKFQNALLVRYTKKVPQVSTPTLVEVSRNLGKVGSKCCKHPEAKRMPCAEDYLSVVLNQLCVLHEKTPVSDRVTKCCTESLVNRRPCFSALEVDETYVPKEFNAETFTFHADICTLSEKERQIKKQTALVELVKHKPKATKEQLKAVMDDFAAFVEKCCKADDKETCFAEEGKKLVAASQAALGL

In the case of `CC[C@H](C)[C@H](NC(=O)[C@H](Cc1ccccc1)NC(=O)[C@H](CCC(=O)O)NC(=O)[C@H](CCCCNC(=O)COCCOCCNC(=O)COCCOCCNC(=O)CC[C@H](NC(=O)CCCCCCCCCCCCCCCCC(=O)O)C(=O)O)NC(=O)[C@H](C)NC(=O)[C@H](C)NC(=O)[C@H](CCC(N)=O)NC(=O)CNC(=O)[C@H](CCC(=O)O)NC(=O)[C@H](CC(C)C)NC(=O)[C@H](Cc1ccc(O)cc1)NC(=O)[C@H](CO)NC(=O)[C@H](CO)NC(=O)[C@@H](NC(=O)[C@H](CC(=O)O)NC(=O)[C@H](CO)NC(=O)[C@@H](NC(=O)[C@H](Cc1ccccc1)NC(=O)[C@@H](NC(=O)CNC(=O)[C@H](CCC(=O)O)NC(=O)C(C)(C)NC(=O)[C@@H](N)Cc1cnc[nH]1)[C@@H](C)O)[C@@H](C)O)C(C)C)C(=O)N[C@@H](C)C(=O)N[C@@H](Cc1c[nH]c2ccccc12)C(=O)N[C@@H](CC(C)C)C(=O)N[C@H](C(=O)N[C@@H](CCCNC(=N)N)C(=O)NCC(=O)N[C@@H](CCCNC(=N)N)C(=O)NCC(=O)O)C(C)C`, the Activity (Mus musculus [1]) is reported as “Dose-dependent-effect”, the EC50 (Mus musculus [2]) is reported as 9.24 nM and the Activity (Mus musculus [3]) is reported as “inactive”. The Activity (Pancreatic islet) was “inactive”, the Activity (Mus musculus [4]) was 17.7 mmol/L and the Activity (Mus musculus [5]) was “Active”. The Activity (Mus musculus [6]) was “No effect”, the Activity (Mus musculus [7]) was “No effect” and the Activity (Mus musculus [8]) was “No effect”. For the same molecule, the Activity (Mus musculus [9]) was “Active”, the Activity (Mus musculus [10]) was “Active” and the Activity (Mus musculus [11]) was “Active”. The Activity (Mus musculus [12]) was “Active”, the Activity (Mus musculus [13]) was “Active” and the Activity (Mus musculus [14]) was “Active”. For the same molecule, the Activity (Mus musculus [15]) was “Active”, the Activity (Mus musculus [16]) was “inactive” and the Activity (Mus musculus [17]) was “inactive”. For the same molecule, the Activity (Mus musculus [18]) was “inactive”, the Activity (Mus musculus [19]) was “inactive” and the Activity (Mus musculus [20]) was “inactive”. The Activity (Mus musculus [21]) was “Active”, the Activity (Mus musculus [22]) was “No effect” and the inhibition (Mus musculus [23]) was “Active”.

Molecule `CCCCCCCCCCCCCCCC(=O)N[C@@H](CCC(=O)NCCCC[C@@H](NC(=O)CCOCCOCCOCCOCCNC(=O)CCc1cn(CC(=O)N[C@@H](CCC(=O)NCCCC[C@H](NC(=O)[C@H](C)NC(=O)[C@H](C)NC(=O)[C@H](CCC(N)=O)NC(=O)CNC(=O)[C@H](CCC(=O)O)NC(=O)[C@H](CC(C)C)NC(=O)[C@H](Cc2ccc(O)cc2)NC(=O)[C@H](CO)NC(=O)[C@H](CO)NC(=O)[C@@H](NC(=O)[C@H](CC(=O)O)NC(=O)[C@H](CO)NC(=O)[C@@H](NC(=O)[C@H](Cc2ccccc2)NC(=O)[C@@H](NC(=O)CNC(=O)[C@H](CCC(=O)O)NC(=O)C(C)(C)NC(=O)[C@@H](N)Cc2cnc[nH]2)[C@@H](C)O)[C@@H](C)O)C(C)C)C(=O)N[C@@H](CCC(=O)O)C(=O)N[C@@H](Cc2ccccc2)C(=O)N[C@H](C(=O)N[C@@H](C)C(=O)N[C@@H](Cc2c[nH]c3ccccc23)C(=O)N[C@@H](CC(C)C)C(=O)N[C@H](C(=O)N[C@@H](CCCNC(=N)N)C(=O)NCC(=O)N[C@@H](CCCNC(=N)N)C(=O)NCC(=O)O)C(C)C)[C@@H](C)CC)C(=O)O)nn1)C(=O)NCCOCCOCCOCCOCCC(=O)N[C@H](CCCCNC(=O)CC[C@@H](NC(=O)CCCCCCCCCCCCCCCCC(=O)O)C(=O)O)C(=O)O)C(=O)O` has an EC50 [24] of 0.92 nM and an EC50 [25] of 43.3 nM.

In the case of `CCCCCCCCCCCCCCCC(=O)N[C@@H](CCC(=O)NCCCC[C@H](NC(=O)CCOCCOCCOCCOCCNC(=O)CCc1cn(CC(=O)N[C@@H](CCC(=O)NCCCC[C@H](NC(=O)[C@H](C)NC(=O)[C@H](C)NC(=O)[C@H](CCC(N)=O)NC(=O)CNC(=O)[C@H](CCC(=O)O)NC(=O)[C@H](CC(C)C)NC(=O)[C@H](Cc2ccc(O)cc2)NC(=O)[C@H](CO)NC(=O)[C@H](CO)NC(=O)[C@@H](NC(=O)[C@H](CC(=O)O)NC(=O)[C@H](CO)NC(=O)[C@@H](NC(=O)[C@H](Cc2ccccc2)NC(=O)[C@@H](NC(=O)CNC(=O)[C@H](CCC(=O)O)NC(=O)[C@H](C)NC(=O)[C@@H](N)Cc2cnc[nH]2)[C@@H](C)O)[C@@H](C)O)C(C)C)C(=O)N[C@@H](CCC(=O)O)C(=O)N[C@@H](Cc2ccccc2)C(=O)N[C@H](C(=O)N[C@@H](C)C(=O)N[C@@H](Cc2c[nH]c3ccccc23)C(=O)N[C@@H](CC(C)C)C(=O)N[C@H](C(=O)N[C@@H](CCCNC(=N)N)C(=O)NCC(=O)N[C@@H](CCCNC(=N)N)C(=O)NCC(=O)O)C(C)C)[C@@H](C)CC)C(=O)O)nn1)C(=O)NCCOCCOCCOCCOCCC(=O)N[C@@H](CCCCNC(=O)CC[C@H](NC(=O)CCCCCCCCCCCCCCC)C(=O)O)C(=O)OC)C(=O)O`, the “fold change (FC)” value (Albumin) is reported as 8.

Source: ChEMBL document CHEMBL6115024 (J Med Chem, 2025)
